Assay outcomes as filed in PubChem BioAssay.
STAT1 act-1: activators of IFN-gamma induced STAT1 signaling; activation (% of control), % at 5.5 µM; AID 932; NIH 3T3 STAT1-luciferase reporter, luminescence; 100% = IFN-gamma alone, no compound; hit rate 2.6% among 200,000;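 active = activation above the screen-wide mean activation plus 3 SD, cut at about 130% in these data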;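 note: raw ratio to IFN-gamma control signal so 100% means no change and 0% no light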
APP 5'UTR act: APP 5'UTR luciferase reporter activation | SH-SY5Y APP 5'UTR luciferase reporter, luminescence; zero percent = DMSO vehicle wells | activation, % at 2 µM | hit rate 1% among 190,000 | AID 1276;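 active = activation above a set limit, based on mean plus 3 SD of controls, cut at about 140% in these data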
NF-kB neuron act: NF-kB expression increase, human neuronal cells. NF-kB reporter expression; stronger effect = higher value. fold change at 12.5 µM. hit rate 1.6% among 190,000; in the data active = fold change above about 3.3
STAT3 act-1: STAT3 signaling activation. U3A cells, IL-6 STAT3-luciferase reporter, luminescence; 100% = signal with IL-6 EC80 alone. activation (% of control), % at 5.6 µM. hit rate 0.91% among 190,000;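 active = activation above the screen-wide mean of compound activation plus 3 SD, cut at about 130% in these data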;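 note: 0% = background luminescence of wells with medium and substrate only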
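Material: STAT1-lacking human U3A cells, STAT3 luciferase reporter | Benchmarks: IL-6-only wells as 100% reference | Probe or stimulus: IL-6 (33 ng/mL) | Timing: Compound 1 h, then IL-6 6 h at 37 °C | Detection: Luminescence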
STAT3 blocker: STAT3 signaling inhibition; U3A cells, IL-6 STAT3-luciferase reporter, luminescence; host cell line lacks STAT1; inhibition, % at 5.5 µM; hit rate 0.89% among 190,000; AID 862;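 active = inhibition above the mean inhibition across all screened compounds plus 3 SD, cut at about 44% in these data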;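 note: 0% = DMSO only wells and 100% = 100 µM nifuroxazide control wells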
STAT1 inh: reduces IFN-gamma driven STAT1 reporter signal. NIH 3T3 STAT1-luciferase reporter, luminescence. inhibition, % at 5.5 µM. hit rate 0.35% among 200,000;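 active = inhibition above a set limit, the mean inhibition across all tested compounds plus 3 SD, cut at about 34% in these data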;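 note: 0% = IFN-gamma with DMSO and 100% = IFN-gamma with 300 µM nifuroxazide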
STAT3 act-2: confirmation of STAT3 signaling activators; shares compounds with STAT3 act-1; AID 1267; hit rate 64% among 1,200; U3A STAT3-luciferase reporter, IL-6 potentiation, luminescence; U3A cells lack STAT1; 100 means same as IL-6 alone; potentiation (% of control), % at 5.7 µM;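 active = percent activation of the STAT3 luciferase reporter above a set limit taken from the earlier primary screen, cut at about 130% in these data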;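 note: 0% = background signal of medium plus substrate and 100% = median of IL-6 with DMSO wells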
NFkB act STAT3ct: activates NF-kappaB, counter-screen to STAT3 activators; shares compounds with STAT3 act-1; human cells, NF-kappaB reporter activation; activation (% of control), % at 5.7 µM; hit rate 11% among 1,200; AID 1309; in the data active = activation above about 120%;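 note: reporter induced by TNF-alpha stimulation; 100% = median of stimulated DMSO wells and 0% = no signal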
STAT1 act-2: STAT1 activation in STAT3 activator counter-screen; shares compounds with STAT3 act-1; NIH 3T3 STAT1-luciferase reporter, IFN-gamma, luminescence; activation (% of control), % at 5.7 µM; hit rate 13% among 1,200; AID 1318;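 active = activation above the solvent-only control well mean plus 3 SD, set per screening run, cut at about 120% in these data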;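 note: 100% = IFN-gamma with DMSO median signal so 100% means no change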
Active calls of the source: *; / = not tested or not shown. A selection: hits, their analogues and other compounds. The true share with any hit is near 4.9%.

SMILES | STAT1 act-1 | APP 5'UTR act | NF-kB neuron act | STAT3 act-1 | STAT3 blocker | STAT1 inh | STAT3 act-2 | NFkB act STAT3ct | STAT1 act-2
CCc1ccc2c(c1)C(=O)c1ccccc1C2=O | 120 | 99 | 3.5* | 142* | -48 | -22 | 151* | 131* | 165*
Cc1cc(NC(=O)CN2CCOCC2)n(-c2nc3ccccc3s2)n1 | 99 | -2 | 0.59 | 165* | -77 | 1 | 146* | 102 | 99
C/C(=C\C(=O)c1cccnc1)Nc1ccc(O)cc1 | 113 | / | 0.68 | 97 | 2 | -14 | / | / | /
N#Cc1c(Sc2ncc(C(F)(F)F)cc2Cl)nsc1C/C=N\OCc1c(F)cccc1Cl | 93 | 5 | 1.1 | 97 | 5 | 7 | / | / | /
CC1=NOC(=O)/C1=C\c1ccc(-c2cccc(Cl)c2)o1 | 101 | -18 | 1.1 | 137* | -37 | -1 | 116 | 110 | 105
Cn1nc(-c2ccc(Cl)cc2)c2cc(C(=O)N3CCN(c4ccccc4)CC3)sc21 | 93 | 10 | 0.74 | 138* | -42 | 8 | 143* | 105 | 102
O=C(O)c1ccc(N=NN2CCCC2)cc1 | 110 | -1 | 1.3 | 99 | 7 | -13 | / | / | /
CCC1(CC)N=C(c2ccccc2)C(=S)N1 | 95 | -15 | 0.96 | 111 | -11 | 4 | / | / | /
O=S(=O)(Nc1nc2ccccc2s1)c1ccc(Cl)s1 | 97 | 8 | 0.96 | 138* | -45 | 3 | 121 | 105 | 102
COc1cccc(-c2nc(N3CCCCC3C)c3ccccc3n2)c1O (stereo not drawn) | 91 | -3 | 0.62 | 138* | -42 | 10 | 138* | 105 | 99
COc1ccc(C(C)C)cc1S(=O)(=O)n1ccnc1C | 101 | 14 | 1.2 | 86 | 19 | -2 | / | / | /
COc1ccc(NC(=O)Nc2ccc(F)c(F)c2)c(OC)c1 | 121 | 5 | 1.4 | 101 | 10 | -24 | / | / | /
Cc1[nH]n(-c2ccccc2)c(=O)c1N=Nc1ccccc1 | 128 | 120 | 4* | 148* | -56 | -32 | 176* | 130* | 174*
CCN1CN(Cc2ccco2)CNC1=S | 100 | 8 | 1.1 | 103 | -1 | 0 | / | / | /
Oc1cccc(C2c3[nH]c4ccccc4c3CCN2Cc2ccoc2)c1 (stereo not drawn) | 90 | 7 | 1.2 | 138* | -40 | 8 | 137* | 102 | 94
Cc1cc(C)n2nc(Nc3ccccc3)cc2n1 | 83 | 27 | 2 | 157* | -62 | 18 | 168* | 112 | 105
c1ccc(-c2nnc(-c3ccncc3)o2)cc1 | 117 | 29 | 1.8 | 98 | 3 | -28 | / | / | /
Cc1ccccc1-n1cnc2cc(NCc3cccs3)ccc21 | 103 | 12 | 1.4 | 108 | -6 | -3 | / | / | /
CC1(C)CC(=O)C(=C2SCCCS2)C(=O)C1 | 100 | 1 | 1.3 | 102 | -4 | 0 | / | / | /
COc1cccc(-c2cc(C(F)(F)F)c3c(N)c(C#N)sc3n2)c1 | 103 | -1 | 1.1 | 153* | -66 | -4 | 134* | 97 | 101
CC(C)CC(=O)NC(=S)Nc1nc(-c2ccccc2)cs1 | 106 | -1 | 1 | 144* | -51 | -7 | 140* | 107 | 104
CCOc1ccccc1Nc1nc2ccccc2n1C(C)C | 97 | 1 | 1 | 96 | 11 | 2 | / | / | /
O=C(COC(=O)C1CCCCC1)Nc1ccccc1OC(F)F | 96 | 10 | 1.1 | 101 | 4 | 4 | / | / | /
O=C(N/N=C/c1ccc(OCC(=O)N2CCCCC2)cc1)c1ccccc1O | 91 | 3 | 1.2 | 141* | -39 | 10 | 146* | 104 | 114
Cc1cccc(NC(=O)c2cc([N+](=O)[O-])ccc2Cl)c1O | 95 | 5 | 1.2 | 155* | -49 | 6 | 162* | 110 | 98
SMILES | STAT1 act-1 | APP 5'UTR act | NF-kB neuron act | STAT3 act-1 | STAT3 blocker | STAT1 inh | STAT3 act-2 | NFkB act STAT3ct | STAT1 act-2
O=C(Nc1cc(-c2nc3ccccc3s2)ccc1Cl)c1ccc2c(c1)OCO2 | 105 | 28 | 1.7 | 138* | -36 | -5 | 137* | 120 | 127*
COc1ccc([N+](=O)[O-])cc1NC(=O)c1ccccc1N(C)S(C)(=O)=O | 110 | 15 | 0.95 | 108 | 3 | -12 | / | / | /
Nc1c(Br)cc2oc(-c3ccccc3)nc2c1Br | 112 | 100 | 3.4* | 146* | -62 | -13 | 181* | 123* | 152*
COc1ccc(C(=O)NC(=S)Nc2cccnc2)cc1[N+](=O)[O-] | 99 | -1 | 1.1 | 100 | 3 | 0 | / | / | /
CCCCNC(=S)N/N=C1\C(=O)c2cccc3cccc1c23 | 97 | 8 | 1 | 85 | 24 | 3 | / | / | /
O=C(O)CCCCCN1C(=O)C(O)=C(C(=O)/C=C/c2ccccc2)C1c1ccccc1[N+](=O)[O-] (stereo not drawn) | 90 | 12 | 0.97 | 140* | -44 | 9 | 145* | 107 | 94
Cc1ccc(Nc2nnc(SC/C(O)=C(\C#N)c3nc4ccccc4[nH]3)s2)c(C)c1 | 96 | -7 | 0.78 | 145* | -60 | 5 | 151* | 106 | 89
Nc1ccc(C2=Nc3cccc4cccc(c34)N2)cc1 | 105 | -1 | 0.85 | 158* | -71 | -6 | 163* | 108 | 108
NNc1nc2ccc(Cl)cc2s1 | 109 | 10 | 1.7 | 118 | -17 | -10 | / | / | /
Clc1ccc(CNc2ccccc2NCc2ccc(Cl)nc2)cn1 | 85 | 18 | 1.1 | 96 | 11 | 15 | / | / | /
COc1ccccc1C(=O)COC(=O)c1ccccc1O | 103 | 20 | 1.1 | 151* | -56 | -6 | 150* | 106 | 105
